Data on 4 molecules can be found in ChEMBL document CHEMBL3351590, “8-Methyltryptanthrin-induced differentiation of P19CL6 embryonal carcinoma cells into spontaneously beating cardiomyocyte-like cells” (2014).

Calls of active or inactive are those of the source. No cut-off for these calls is given here.

The test system of test [1] is P19CL6. Description: Induction of Cav1.2 gene expression in C3H/He mouse P19CL6 cells. Type of test: functional, cell-based. An outline of the steps:
(§1)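 P19CL6 cells are cultured in α-MEM with 10% FBS, with compound (final DMSO ≤0.1%) renewed every 48 h. Total RNA is taken on day 10 and/or 18 and reverse-transcribed with random primers. Real-time PCR: 95 °C 10 min, then 40 cycles of 95 °C 15 s and 60 °C 1 min. Expression is normalized to G3PDH and given as a ratio to day 0.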

Test [2] relates to P19CL6. Description: Induction of alpha-MHC gene expression in C3H/He mouse P19CL6 cells at 1 uM measured on day 10 and 18 by RT-PCR analysis. Type of test: functional, cell-based. An outline of the steps: (§2)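 Cardiac gene qPCR (α-MHC, GATA4, BMP2) in P19CL6 cells kept in α-MEM/10% FBS with agent, medium renewed at 48 h intervals. RNA is harvested on days 10 and 18 and reverse-transcribed with random primers. PCR runs 40 cycles (95 °C 15 s, 60 °C 1 min). Values are normalized to G3PDH, expressed relative to day 0, as mean ± SEM, n = 4.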

Test [3] deals with P19CL6. Description: Induction of BMP2 gene expression in C3H/He mouse P19CL6 cells at 1 uM measured on day 10 and 18 by RT-PCR analysis. In kind it is functional, cell-based. An outline of the steps:
as §2

Test [4] concerns P19CL6. Description: Induction of differentiation of C3H/He mouse P19CL6 cells assessed as aggregate formation at 0.1 to 1 uM on day 10 by phase contrast microscopic analysis. In kind it is functional, cell-based. An outline of the steps:
(§3)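 Cells are seeded at 2.0 × 10^4 per 35 mm dish in α-MEM with 10% FBS, penicillin and streptomycin, plus compound (final DMSO ≤0.1%), with medium changed every 48 h. Aggregates and beating aggregates are counted every 2 days by phase-contrast microscopy in five ×100 fields (total 8.8 mm2), up to day 18. Mean ± SEM, n = 7.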

Test [5] concerns P19CL6. Briefly: Induction of differentiation of C3H/He mouse P19CL6 cells assessed as beating aggregate formation at 0.1 to 1 uM on day 10 by phase contrast microscopic analysis. In kind it is functional, cell-based. An outline of the steps: as §3
Test [6] concerns P19CL6. Briefly: Induction of GATA4 gene expression in C3H/He mouse P19CL6 cells at 1 uM measured on day 10 and 18 by RT-PCR analysis. In kind it is functional, cell-based. An outline of the steps:
as §2

Test [7] has as its system P19CL6. Description: Effect on GJC1 gene expression in C3H/He mouse P19CL6 cells at 1 uM by RT-PCR analysis. In kind it is functional, cell-based. An outline of the steps: as §1
The nature of test [8]: Decrease in Cav1.3 gene expression in C3H/He mouse P19CL6 cells at 1 uM on day 10 and day 18 by RT-PCR analysis. Type of test: functional, cell-based. An outline of the steps: as §1
For test [9], the system named is P19CL6. Briefly: Effect on HCN2 gene expression in C3H/He mouse P19CL6 cells at 1 uM by RT-PCR analysis. Type of test: functional, cell-based. An outline of the steps:
as §1

The subject of test [10] is P19CL6. Description: Induction of BMP2 gene expression in C3H/He mouse P19CL6 cells at 1 uM by RT-PCR analysis. In kind it is functional, cell-based. The note with it: TDE = time-dependent effect. An outline of the steps:
as §2

For test [11], the system named is P19CL6. Description: Induction of differentiation of C3H/He mouse P19CL6 cells assessed as beating aggregate formation on day 10 by phase contrast microscopic analysis. In kind it is functional, cell-based. An outline of the steps:
as §3

Test [12] is described as follows: Induction of GJA5 gene expression in C3H/He mouse P19CL6 cells at 1 uM on day 10 by RT-PCR analysis relative to control. Type of test: functional. An outline of the steps:
as §1

The nature of test [13]: Induction of GJA1 gene expression in C3H/He mouse P19CL6 cells at 1 uM on day 18 by RT-PCR analysis relative to control. Type of test: functional. An outline of the steps:
as §1

The test system of test [14] is P19CL6. Briefly: Induction of Cav1.2 gene expression in C3H/He mouse P19CL6 cells on day 10 and 18 by RT-PCR analysis. In kind it is functional, cell-based. An outline of the steps: as §1
A short description of test [15]: Induction of GATA4 gene expression in C3H/He mouse P19CL6 cells at 1 uM measured on day 10 and 18 by RT-PCR analysis relative to control. In kind it is functional. An outline of the steps: as §2
Test [16] can be described thus: Induction of Cav1.2 gene expression in C3H/He mouse P19CL6 cells at 1 uM on day 18 by RT-PCR analysis relative to control. Type of test: functional. An outline of the steps: as §1
For test [17], the system named is P19CL6. Briefly: Effect on HCN4 gene expression in C3H/He mouse P19CL6 cells at 1 uM by RT-PCR analysis. Type of test: functional, cell-based. An outline of the steps: as §1
Test [18] is described as follows: Induction of alpha-MHC gene expression in C3H/He mouse P19CL6 cells at 1 uM measured on day 10 and 18 by RT-PCR analysis relative to control. Type of test: functional. An outline of the steps:
as §2

Test [19] relates to P19CL6. Briefly: Effect on Cav3.2 gene expression in C3H/He mouse P19CL6 cells at 1 uM by RT-PCR analysis. In kind it is functional, cell-based. An outline of the steps:
as §1

The nature of test [20]: Induction of GJA5 gene expression in C3H/He mouse P19CL6 cells at 1 uM on day 18 by RT-PCR analysis relative to control. Type of test: functional. An outline of the steps:
as §1

Test [21] has as its system P19CL6. Description: Induction of differentiation of C3H/He mouse P19CL6 cells assessed as beating aggregate formation at 0.1 to 1 uM using compound dissolved in 0.03% DMSO by phase contrast microscopic analysis. In kind it is functional, cell-based. An outline of the steps:
as §3

Test [22] relates to P19CL6. Briefly: Induction of Cav3.1 gene expression in C3H/He mouse P19CL6 cells at 1 uM on day 18 by RT-PCR analysis. Type of test: functional, cell-based. An outline of the steps:
as §1

For test [23], the system named is P19CL6. Briefly: Induction of differentiation of C3H/He mouse P19CL6 cells assessed as beating aggregate formation at 0.1 to 1 uM on day 18 by phase contrast microscopic analysis. In kind it is functional, cell-based. An outline of the steps:
as §3

Test [24] in a line: Induction of BMP2 gene expression in C3H/He mouse P19CL6 cells at 1 uM measured on day 10 and 18 by RT-PCR analysis relative to control. Type of test: functional. An outline of the steps:
as §2

Test [25] has as its system P19CL6. Briefly: Induction of Cav1.2 gene expression in C3H/He mouse P19CL6 cells at 1 uM by RT-PCR analysis. Type of test: functional, cell-based. The note with it: TDE = time-dependent effect. An outline of the steps:
as §1

The nature of test [26]: Decrease in Cav3.1 gene expression in C3H/He mouse P19CL6 cells at 1 uM on day 10 by RT-PCR analysis relative to control. In kind it is functional, cell-based. An outline of the steps: as §1
Test [27] has as its system P19CL6. Description: Induction of alpha-MHC gene expression in C3H/He mouse P19CL6 cells at 1 uM by RT-PCR analysis. In kind it is functional, cell-based. The note with it: TDE = time-dependent effect. An outline of the steps:
as §2

In test [28] the test system is P19CL6. Briefly: Induction of GATA4 gene expression in C3H/He mouse P19CL6 cells at 1 uM by RT-PCR analysis. In kind it is functional, cell-based. The note with it: TDE = time-dependent effect. An outline of the steps:
as §2

Test [29] is described as follows: Induction of differentiation of C3H/He mouse P19CL6 cells assessed as number of beating aggregates at 1 uM on day 18 by phase contrast microscopic analysis. In kind it is functional. An outline of the steps: as §3
In test [30] the test system is P19CL6. Briefly: Effect on GJA4 gene expression in C3H/He mouse P19CL6 cells at 1 uM by RT-PCR analysis. Type of test: functional, cell-based. An outline of the steps: as §1
Test [31] in a line: Induction of differentiation of C3H/He mouse P19CL6 cells assessed as number of aggregates at 1 uM on day 18 by phase contrast microscopic analysis (reference value: 38.2 +/- 8.4/mm2). In kind it is functional. An outline of the steps:
as §3

Test [32] can be described thus: Induction of differentiation of C3H/He mouse P19CL6 cells assessed as beating rate of cardiomyocyte-like cells at 1 uM on day 18 (reference value: 45.2 +/- 4.2 bpm). Type of test: functional.
The subject of test [33] is P19CL6. Description: Effect on GJB1 gene expression in C3H/He mouse P19CL6 cells at 1 uM by RT-PCR analysis. In kind it is functional, cell-based. An outline of the steps: as §1
For test [34], the system named is P19CL6. Description: Induction of differentiation of C3H/He mouse P19CL6 cells assessed as aggregate formation at 0.1 to 1 uM on day 18 by phase contrast microscopic analysis. In kind it is functional, cell-based. An outline of the steps: as §3
Test [35] concerns P19CL6. Description: Induction of differentiation of C3H/He mouse P19CL6 cells assessed as aggregate formation on day 10 by phase contrast microscopic analysis. Type of test: functional, cell-based. An outline of the steps:
as §3

Test [36] is described as follows: Increase in area of beating aggregates in C3H/He mouse P19CL6 cells on day 18 by phase contrast microscopic analysis (reference value: 0.5 +/- 0.3 /mm2). In kind it is functional.
Test [37] is described as follows: Induction of Cav1.2 gene expression in C3H/He mouse P19CL6 cells at 1 uM on day 10 by RT-PCR analysis relative to control. In kind it is functional. An outline of the steps:
as §1

With `O=C1c2ccccc2-n2c1nc1ccccc1c2=O`, the result in test [1], in [2], in test [3], in test [4], in test [5] and in [6] was inactive.

Regarding `Cc1ccc2c(c1)C(=O)c1nc3ccccc3c(=O)n1-2`, the result in test [7], in test [9], in test [17], in test [19], in test [30] and in test [33] was inactive. Moreover, the inhibition entry in test [8] was “Active”. For the same molecule, the Activity entry was “tde” in test [10]; “Dose-dependent effect” in [11]; “Dose-dependent effect” in test [14]; “tde” in [25]; “tde” in [27]; “tde” in test [28]. In addition, the Activity is 33.7 /mm2 in [29]; 47.3 /mm2 in test [31]; 52.1 bpm in [32]; “Dose-dependent effect” in test [35]; 2.7 mm2 in test [36]. Also, the “fold change (FC)” value in test [12] came out at 17.44; in [13], 1.38; in test [15], 30.3; in test [16], 3.38; in [18], 1130.1; in [20] it was 7.06. Moreover, the “fold change (FC)” value came out at 84.4 in test [24], 0.21 in [26] and 1.9 in [37]. Further, the outcome in test [21], in [22], in test [23] and in test [34] was Active.

As to `CCCc1ccc2c(c1)C(=O)c1nc3ccccc3c(=O)n1-2`, the result in test [1], in test [4] and in test [5] was inactive.

With `CCc1ccc2c(c1)C(=O)c1nc3ccccc3c(=O)n1-2`, the outcome in [1], in [4] and in test [5] was inactive.
